In brackets after ≈: the same amount, converted by molar mass. Activity calls are given as the source filed them. The rule behind the calls is not given here.
Assays:
[1] = system: Mycobacterium tuberculosis; assay: Inhibition of C-terminal His-tagged Mycobacterium tuberculosis Ag85C expressed in Escherichia coli C41 (DE3) at 2.5 to 50 uM after 1 hr by resorufin butyrate-based fluorescence assay
Method in brief: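 Purified Ag85C mycolyltransferase activity measured with the fluorescent probe resorufin butyrate; compounds tested at 2.5 to 50 μM.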

[2] = target: Cytochrome P450 3A4 (Homo sapiens, UniProt P08684); assay: Inhibition of CYP3A4 in human liver microsomes preincubated for 5 mins followed by NADPH addition measured after 5 mins by LC-MS/MS analysis; format: ADME
[3] = system: Mycobacteroides abscessus; assay: Antibacterial activity against non CF patient derived Mycobacterium abscessus subsp. abscessus isolate CIP104536 smooth variant after 3 to 5 days by two fold serial dilution method; format: functional
Method in brief: (§1)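 Broth microdilution in cation-adjusted Mueller−Hinton broth per CLSI; inoculum 5 × 10^6 CFU/mL of exponential-phase bacteria; two-fold serial dilutions, solvent-only wells as control; 30 °C for 3−5 days; MIC read visually and confirmed by absorbance at 560 nm; triplicate on three independent occasions.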

[4] = system: Mycobacteroides abscessus; assay: Antibacterial activity against CF patient derived Mycobacterium abscessus subsp. abscessus isolate 2069 smooth variant after 3 to 5 days by two fold serial dilution method; format: functional; method in brief: as §1
[5] = Selectivity index, ratio of IC50 for African green monkey Vero cells to MIC=<90 for Mycobacterium tuberculosis; format: toxicity; conditions: read-out: Selectivity Index
[6] = Antibacterial activity against non CF patient derived Mycobacterium abscessus subsp. bolletii isolate 17 smooth variant after 3 to 5 days by two fold serial dilution method; format: functional; conditions: Mycobacteroides abscessus; method in brief: as §1
[7] = system: Mycobacteroides abscessus; assay: Antibacterial activity against CF patient derived Mycobacterium abscessus subsp. abscessus isolate 3321 smooth variant after 3 to 5 days by two fold serial dilution method; format: functional; method in brief: as §1
[8] = system: Mycobacteroides abscessus; assay: Antibacterial activity against non CF patient derived Mycobacterium abscessus subsp. abscessus isolate 3022 rough variant after 3 to 5 days by two fold serial dilution method; format: functional; method in brief: as §1
[9] = system: Mycobacteroides abscessus; assay: Antibacterial activity against Mycobacterium abscessus CIP104536 smooth variant harboring pMV261 MAB_4508_A309P mutant at 0.5 to 1 ug/ml after 3 days; format: functional
Method in brief: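 M. abscessus overexpressing wild-type or A309P MAB_4508 from pMV261 plated on 7H10 agar with 10% OADC containing drug; plates incubated at 30 °C for 3 days before growth inspection.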

[10] = system: Mycobacteroides abscessus; assay: Antibacterial activity against CF patient derived Mycobacterium abscessus subsp. massiliense isolate 122 smooth variant after 3 to 5 days by two fold serial dilution method; format: functional; method in brief: as §1
[11] = target: Cytochrome P450 2C9 (Homo sapiens, UniProt P11712); assay: Inhibition of CYP2C9 in human liver microsomes preincubated for 5 mins followed by NADPH addition measured after 10 mins by LC-MS/MS analysis; format: ADME
[12] = system: Mycobacteroides abscessus; assay: Antibacterial activity against CF patient derived Mycobacterium abscessus subsp. abscessus rough variant after 3 to 5 days by two fold serial dilution method; format: functional; method in brief: as §1
[13] = Antibacterial activity against CF patient derived Mycobacterium abscessus subsp. bolletii isolate 114 smooth variant after 3 to 5 days by two fold serial dilution method; format: functional; conditions: Mycobacteroides abscessus; method in brief: as §1
[14] = system: Mycobacteroides abscessus; assay: Antibacterial activity against CF patient derived Mycobacterium abscessus subsp. abscessus isolate 1298 smooth variant after 3 to 5 days by two fold serial dilution method; format: functional; method in brief: as §1
[15] = system: Salmonella typhimurium; assay: Mutagenicity in Salmonella typhimurium TA100 assessed as increase in revertant colonies at 0.24 to 500 ug/well after 72 hrs by Ames test relative to control; format: toxicity; conditions: salmonella enterica subsp. enterica serovar typhimurium
Method in brief: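 Reverse mutation at histidine locus in S. typhimurium TA98 (frameshift) and TA100 (base-pair substitution), with and without S9; 0.24−500 μg/well; 37 ± 2 °C for 72 h, triplicates; DMSO vehicle; sodium azide, 2-nitrofluorene, 2-aminoanthracene positive controls; positive if revertants rise ≥2-fold over negative control dose-dependently.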

[16] = system: Mycobacteroides abscessus; assay: Antibacterial activity against CF patient derived Mycobacterium abscessus subsp. massiliense isolate 212 smooth variant after 3 to 5 days by two fold serial dilution method; format: functional; method in brief: as §1
[17] = target: T1, Cytochrome P450 1A2 (Homo sapiens, UniProt P05177); assay: Inhibition of CYP1A2 in human liver microsomes preincubated for 5 mins followed by NADPH addition measured after 10 mins by LC-MS/MS analysis; format: ADME
T1 sequence (P05177 whole entry): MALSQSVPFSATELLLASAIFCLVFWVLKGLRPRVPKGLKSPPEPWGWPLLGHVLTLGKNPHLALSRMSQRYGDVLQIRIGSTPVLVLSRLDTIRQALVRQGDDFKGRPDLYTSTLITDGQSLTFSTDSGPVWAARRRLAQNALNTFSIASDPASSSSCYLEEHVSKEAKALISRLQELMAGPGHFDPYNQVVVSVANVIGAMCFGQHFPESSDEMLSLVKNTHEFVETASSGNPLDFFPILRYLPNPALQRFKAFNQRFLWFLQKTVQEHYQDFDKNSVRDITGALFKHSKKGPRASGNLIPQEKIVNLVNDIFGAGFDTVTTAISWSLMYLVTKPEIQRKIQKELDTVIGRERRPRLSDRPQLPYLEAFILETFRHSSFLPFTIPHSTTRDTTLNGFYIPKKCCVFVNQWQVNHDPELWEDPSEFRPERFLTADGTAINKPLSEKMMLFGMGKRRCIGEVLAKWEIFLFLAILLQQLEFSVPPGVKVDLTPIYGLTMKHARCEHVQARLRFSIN

[18] = target: T2, Cytochrome P450 2C8 (Homo sapiens, UniProt P10632); assay: Inhibition of CYP2C8 in human liver microsomes preincubated for 5 mins followed by NADPH addition measured after 10 mins by LC-MS/MS analysis; format: ADME
T2 sequence (P10632 whole entry): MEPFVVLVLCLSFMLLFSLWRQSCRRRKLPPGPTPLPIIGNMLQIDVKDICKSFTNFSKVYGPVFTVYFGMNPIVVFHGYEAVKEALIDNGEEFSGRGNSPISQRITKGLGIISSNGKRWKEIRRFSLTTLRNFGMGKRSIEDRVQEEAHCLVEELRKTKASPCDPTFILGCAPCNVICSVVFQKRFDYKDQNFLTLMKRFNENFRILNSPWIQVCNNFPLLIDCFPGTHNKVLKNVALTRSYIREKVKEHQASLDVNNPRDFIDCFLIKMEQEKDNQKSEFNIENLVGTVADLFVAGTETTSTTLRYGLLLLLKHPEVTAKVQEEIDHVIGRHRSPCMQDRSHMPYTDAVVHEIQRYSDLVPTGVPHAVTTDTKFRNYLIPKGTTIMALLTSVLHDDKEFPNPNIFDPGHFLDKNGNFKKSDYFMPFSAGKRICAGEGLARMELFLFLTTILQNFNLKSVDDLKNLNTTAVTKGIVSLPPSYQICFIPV

[19] = Antibacterial activity against CF patient derived Mycobacterium abscessus subsp. bolletii isolate 116 smooth variant after 3 to 5 days by two fold serial dilution method; format: functional; conditions: Mycobacteroides abscessus; method in brief: as §1
[20] = target: T3, CYP2C8 (Homo sapiens, UniProt P10632); assay: Inhibition of CYP2C8 in human liver microsomes preincubated for 5 mins followed by NADPH addition at 10 uM measured after 10 mins by LC-MS/MS analysis relative to control; format: ADME
T3 sequence (P10632 whole entry): T2 sequence (P10632 whole entry)

Sequence of Cytochrome P450 3A4 (P08684 whole entry): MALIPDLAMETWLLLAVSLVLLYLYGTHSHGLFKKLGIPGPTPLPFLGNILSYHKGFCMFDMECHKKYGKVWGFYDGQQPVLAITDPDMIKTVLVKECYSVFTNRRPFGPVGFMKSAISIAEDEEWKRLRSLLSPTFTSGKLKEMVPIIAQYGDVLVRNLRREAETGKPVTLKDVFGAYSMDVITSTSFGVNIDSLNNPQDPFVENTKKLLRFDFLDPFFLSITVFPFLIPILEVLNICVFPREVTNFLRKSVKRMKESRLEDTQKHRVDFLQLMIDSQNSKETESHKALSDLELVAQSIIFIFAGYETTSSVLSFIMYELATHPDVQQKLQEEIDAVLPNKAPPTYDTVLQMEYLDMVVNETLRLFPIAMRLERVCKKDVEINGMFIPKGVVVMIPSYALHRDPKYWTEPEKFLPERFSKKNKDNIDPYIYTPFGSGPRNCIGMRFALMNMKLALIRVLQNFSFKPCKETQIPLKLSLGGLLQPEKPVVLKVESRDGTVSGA
Sequence of Cytochrome P450 2C9 (P11712 whole entry): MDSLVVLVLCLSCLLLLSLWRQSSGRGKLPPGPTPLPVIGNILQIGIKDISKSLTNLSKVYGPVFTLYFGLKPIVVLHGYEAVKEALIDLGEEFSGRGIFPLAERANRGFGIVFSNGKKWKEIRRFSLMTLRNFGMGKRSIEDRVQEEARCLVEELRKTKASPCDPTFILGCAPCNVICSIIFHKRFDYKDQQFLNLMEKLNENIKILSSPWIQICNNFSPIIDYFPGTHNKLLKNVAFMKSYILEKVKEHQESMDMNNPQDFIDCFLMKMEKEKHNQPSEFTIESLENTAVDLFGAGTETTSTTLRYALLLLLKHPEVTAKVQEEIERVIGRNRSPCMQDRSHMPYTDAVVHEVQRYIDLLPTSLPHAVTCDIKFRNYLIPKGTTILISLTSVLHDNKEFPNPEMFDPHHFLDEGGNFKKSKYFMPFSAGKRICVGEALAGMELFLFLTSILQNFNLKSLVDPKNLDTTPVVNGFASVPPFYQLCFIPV

O=C(NC1CCCCCC1)c1cc2c(Cl)cc(Cl)cc2[nH]1
inhibition [1]: inactive | IC50 [2]: ≤ 20 µM | MIC [3]: 0.125 µg/mL (≈ 0.384 µM) | MIC [4]: 0.125 µg/mL (≈ 0.384 µM) | selectivity ratio [5]: 2050 to 4100 | MIC [6]: 0.125 µg/mL (≈ 0.384 µM) | MIC [7]: 0.125 µg/mL (≈ 0.384 µM) | MIC [8]: 0.125 µg/mL (≈ 0.384 µM) | Activity [9]: inactive | MIC [10]: 0.125 µg/mL (≈ 0.384 µM) | IC50 [11]: ≤ 20 µM | MIC [12]: 0.125 µg/mL (≈ 0.384 µM) | MIC [13]: 0.125 µg/mL (≈ 0.384 µM) | MIC [14]: 0.125 µg/mL (≈ 0.384 µM) | fold change (FC) [15]: < 2 | MIC [16]: 0.125 µg/mL (≈ 0.384 µM) | IC50 [17]: ≤ 20 µM | IC50 [18]: ≤ 20 µM | MIC [19]: 0.25 µg/mL (≈ 0.769 µM) | inhibition at 10 min, 10 µM [20]: 20%

From ChEMBL document CHEMBL4014347, “Targeting Mycolic Acid Transport by Indole-2-carboxamides for the Treatment of Mycobacterium abscessus Infections” (J Med Chem, 2017)
